The record followed here is ChEMBL document CHEMBL1158568, “In silico directed chemical probing of the adenosine receptor family” (Bioorg Med Chem, 2010).

Assay [1] deals with T1, Adenosine receptor A2a (Homo sapiens, UniProt P29274). In words: Antagonist activity at human adenosine A2A receptor expressed in CHO cells assessed as inhibition of […]-induced cAMP accumulation pre-incubated for 15 mins by enzyme immunoassay. It is filed as functional, cell-based. The procedure, abridged: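 CHO-A2A cells, 10,000/well, in DMEM F-12 with 10% FCS; pre-incubated 15 min at 37 °C with 30 µM rolipram and test compound, then stimulated with 1 µM NECA for 15 min. cAMP measured by enzyme immunoassay at 450 nm; antagonist pKB derived from IC50 via Leff–Dougall equation.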
T1 sequence (P29274 whole entry): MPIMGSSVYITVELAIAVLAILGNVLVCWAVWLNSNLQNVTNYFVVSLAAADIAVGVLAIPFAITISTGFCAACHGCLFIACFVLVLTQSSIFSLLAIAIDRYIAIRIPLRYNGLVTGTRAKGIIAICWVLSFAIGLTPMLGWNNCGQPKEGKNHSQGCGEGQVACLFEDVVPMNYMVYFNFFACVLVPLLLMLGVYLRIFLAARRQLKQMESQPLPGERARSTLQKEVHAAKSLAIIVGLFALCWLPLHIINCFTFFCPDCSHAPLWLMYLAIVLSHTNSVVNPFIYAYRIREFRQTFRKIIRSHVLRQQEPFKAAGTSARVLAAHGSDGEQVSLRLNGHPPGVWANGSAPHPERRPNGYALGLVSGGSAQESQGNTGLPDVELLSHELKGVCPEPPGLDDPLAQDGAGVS
Background: Changes in cAMP serve as a functional read-out for many G protein-coupled receptors.

In assay [2] the target is T2, Adenosine receptor A1 (Homo sapiens) (UniProt P30542).
T2 sequence (whole entry): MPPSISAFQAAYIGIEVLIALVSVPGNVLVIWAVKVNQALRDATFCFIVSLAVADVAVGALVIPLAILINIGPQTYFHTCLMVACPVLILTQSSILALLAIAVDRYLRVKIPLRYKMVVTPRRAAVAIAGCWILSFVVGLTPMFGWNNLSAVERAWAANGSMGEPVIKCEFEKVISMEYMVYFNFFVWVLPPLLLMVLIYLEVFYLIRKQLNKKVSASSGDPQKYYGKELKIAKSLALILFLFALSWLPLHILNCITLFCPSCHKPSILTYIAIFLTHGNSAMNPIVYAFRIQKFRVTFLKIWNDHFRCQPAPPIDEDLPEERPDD
In words: Displacement of [3H]DPCPX from human adenosine A1 receptor expressed in CHO cells at 10 uM after 60 mins by beta scintillation counting. It is filed as cell-based. The method, boiled down:
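Membranes of CHO-A1 cells (15 lg protein) in 20 mM Hepes, 100 mM NaCl, 10 mM MgCl2, 2 units/ml adenosine deaminase, pH 7.4, with 2 nM [3H]DPCPX; 60 min at 25 °C, duplicates. Non-specific binding with 10 µM (R)-PIA. Filtration, scintillation counting. Single point at 10 µM or six concentrations 10 nM–100 µM; Ki by Cheng–Prusoff.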
For orientation: Loss of bound radioactivity is the signal in a displacement assay; it reports binding, not function.

Assay [3] addresses T1, Adenosine receptor A2a. In words: Displacement of [3H]ZM241385 from human adenosine A2A receptor expressed in human HeLa cells after 30 mins by beta scintillation counting. It is filed as cell-based. The procedure, abridged:
(§1)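 Membranes from HeLa-A2A cells, 10 lg protein, in 50 mM Tris–HCl, 1 mM EDTA, 10 mM MgCl2, 2 UI/mL adenosine deaminase, pH 7.4; 3 nM [3H]ZM241385, 30 min at 25 °C, duplicates. 50 µM NECA defined non-specific binding. Single 10 µM point or six concentrations 10 nM–100 µM; Ki by Cheng–Prusoff.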

For assay [4], the target named is T3, Adenosine receptor A2b (Homo sapiens) (UniProt P29275).
T3 sequence (whole entry): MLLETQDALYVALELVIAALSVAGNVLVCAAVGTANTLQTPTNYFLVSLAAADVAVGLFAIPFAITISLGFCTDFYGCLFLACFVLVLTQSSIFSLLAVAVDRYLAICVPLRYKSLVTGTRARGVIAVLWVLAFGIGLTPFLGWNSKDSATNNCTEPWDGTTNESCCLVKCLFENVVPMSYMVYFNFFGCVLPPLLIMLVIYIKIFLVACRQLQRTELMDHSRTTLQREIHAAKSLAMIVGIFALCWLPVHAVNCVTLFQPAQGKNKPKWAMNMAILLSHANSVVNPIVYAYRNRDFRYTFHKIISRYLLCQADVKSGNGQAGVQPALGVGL
In words: Displacement of [3H]DPCPX from human adenosine A2B receptor expressed in HEK293 cells at 10 uM after 30 mins by beta scintillation counting. The format is cell-based.

Assay [5] addresses 5-hydroxytryptamine receptor 7 (Homo sapiens) (UniProt P34969). In words: Displacement of [3H]SB269970 from human 5HT7 receptor expressed in HEK293 cells at 10 uM after 60 mins by beta scintillation counting. The format is cell-based. The procedure, abridged:
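HEK-293-5-HT7 membranes (5 lg protein) in 50 mM Tris–HCl, 4 mM CaCl2, 1 mM ascorbic acid, 0.1 mM pargyline, pH 7.4; 2 nM [3H]SB269970, compound at 10 µM, 60 min at 37 °C, duplicates. Non-specific defined with 25 µM clozapine.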

For assay [6], the target named is T1, Adenosine receptor A2a. In words: Displacement of [3H]ZM241385 from human adenosine A2A receptor expressed in human HeLa cells at 10 uM after 30 mins by beta scintillation counting. It is filed as cell-based. The method, boiled down:
as §1

Assay [7] concerns the target Histamine H1 receptor (Homo sapiens) (UniProt P35367). In words: Displacement of [3H]pyrilamine from human histamine H1 receptor expressed in CHO cells at 10 uM after 60 mins by beta scintillation counting. It is filed as cell-based. The procedure, abridged:
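CHO-H1 membranes (1 lg protein) in 50 mM Tris–HCl pH 7.4 with 2 nM [3H]pyrilamine and compound at 10 µM; 60 min at 27 °C, duplicates. 10 µM triprolidine for non-specific binding; GF/C filtration, scintillation counting.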

The target of assay [8] is T4, Alpha-2A adrenergic receptor (Homo sapiens) (UniProt P08913).
T4 sequence (whole entry): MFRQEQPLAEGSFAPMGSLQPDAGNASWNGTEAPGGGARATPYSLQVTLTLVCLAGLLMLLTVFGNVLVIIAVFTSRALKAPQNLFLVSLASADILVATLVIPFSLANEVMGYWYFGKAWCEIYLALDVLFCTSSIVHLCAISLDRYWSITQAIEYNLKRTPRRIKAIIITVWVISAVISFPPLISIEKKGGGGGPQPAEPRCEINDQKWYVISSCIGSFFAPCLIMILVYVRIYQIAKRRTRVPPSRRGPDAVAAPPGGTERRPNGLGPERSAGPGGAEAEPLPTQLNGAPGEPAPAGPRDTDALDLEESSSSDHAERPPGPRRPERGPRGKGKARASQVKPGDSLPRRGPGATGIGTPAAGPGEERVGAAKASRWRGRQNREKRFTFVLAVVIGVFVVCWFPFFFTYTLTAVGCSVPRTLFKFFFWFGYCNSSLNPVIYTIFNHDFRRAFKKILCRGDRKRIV
In words: Displacement of [3H]MK912 from human adrenergic alpha2A receptor expressed in CHO cells at 10 uM after 30 mins by beta scintillation counting. It is filed as cell-based. The method, boiled down: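 CHO-a2A membranes (25 lg protein) in 25 mM Na2PO4, pH 7.4, with 0.37 nM [3H]MK-912 and compound at 10 µM; 30 min at 25 °C, duplicates. Non-specific binding with 100 µM norepinephrine; filtration and scintillation counting.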

The target of the next assay is T5, Adenosine receptor A3 (Homo sapiens, UniProt P0DMS8).
T5 sequence (P0DMS8 whole entry): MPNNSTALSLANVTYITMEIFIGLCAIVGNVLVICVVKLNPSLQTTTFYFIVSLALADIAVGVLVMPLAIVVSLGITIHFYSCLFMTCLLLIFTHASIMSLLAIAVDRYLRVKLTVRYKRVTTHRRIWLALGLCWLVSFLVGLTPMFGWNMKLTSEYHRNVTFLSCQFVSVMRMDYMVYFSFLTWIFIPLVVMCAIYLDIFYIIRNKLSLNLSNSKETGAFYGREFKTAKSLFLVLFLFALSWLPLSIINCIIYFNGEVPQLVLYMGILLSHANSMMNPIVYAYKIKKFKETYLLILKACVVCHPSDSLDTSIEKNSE
In words: Displacement of [3H]NECA from human adenosine A3 receptor expressed in human HeLa cells after 180 mins by beta scintillation counting. It is filed as cell-based. The method, boiled down: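 HeLa-A3 membranes (90 lg protein) in 50 mM Tris–HCl, 1 mM EDTA, 5 mM MgCl2, 2 UI/mL adenosine deaminase, pH 7.4; 30 nM [3H]NECA, 180 min at 25 °C, triplicates, GF/B filtration. Non-specific with 100 µM (R)-PIA. Tested at 10 µM or six concentrations 10 nM–100 µM; Ki by Cheng–Prusoff.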

Histamine H1 receptor (Homo sapiens), sequence (P35367 whole entry): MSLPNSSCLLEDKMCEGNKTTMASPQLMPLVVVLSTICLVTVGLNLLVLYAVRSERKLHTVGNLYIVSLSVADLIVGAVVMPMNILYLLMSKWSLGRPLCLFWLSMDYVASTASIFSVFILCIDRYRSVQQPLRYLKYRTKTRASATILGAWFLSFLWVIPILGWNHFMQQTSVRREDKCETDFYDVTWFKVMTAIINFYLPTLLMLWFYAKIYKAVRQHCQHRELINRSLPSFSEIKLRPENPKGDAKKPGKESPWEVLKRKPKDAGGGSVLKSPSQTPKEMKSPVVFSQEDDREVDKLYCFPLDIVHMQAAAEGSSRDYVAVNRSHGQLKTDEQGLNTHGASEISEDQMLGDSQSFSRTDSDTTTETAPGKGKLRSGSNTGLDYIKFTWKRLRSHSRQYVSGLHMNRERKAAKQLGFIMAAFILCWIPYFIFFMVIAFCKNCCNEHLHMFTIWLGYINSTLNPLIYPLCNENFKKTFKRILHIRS
5-hydroxytryptamine receptor 7 (Homo sapiens), sequence (P34969 whole entry): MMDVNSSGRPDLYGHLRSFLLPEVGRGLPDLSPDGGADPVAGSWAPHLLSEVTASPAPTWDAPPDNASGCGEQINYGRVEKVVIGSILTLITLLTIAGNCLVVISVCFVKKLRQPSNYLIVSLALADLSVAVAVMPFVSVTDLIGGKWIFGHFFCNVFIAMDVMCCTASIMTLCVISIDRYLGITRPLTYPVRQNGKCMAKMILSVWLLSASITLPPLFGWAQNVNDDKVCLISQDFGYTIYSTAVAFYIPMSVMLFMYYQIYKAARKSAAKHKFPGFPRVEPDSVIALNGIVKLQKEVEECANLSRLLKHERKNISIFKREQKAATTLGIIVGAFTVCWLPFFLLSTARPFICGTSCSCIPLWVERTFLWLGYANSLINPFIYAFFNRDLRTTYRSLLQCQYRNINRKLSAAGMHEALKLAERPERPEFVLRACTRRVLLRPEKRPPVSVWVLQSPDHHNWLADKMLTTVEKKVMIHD

As a reminder, the pKb is −log10 of the Kb, conventionally taken in molar units. For orientation: inhibition means the share of the control response that was lost under treatment. By Ki is commonly meant the dissociation constant of the complex between target and ligand, obtained from inhibition or displacement. Read a high Ki as weaker binding. For the compound `Cc1ccc(-c2nc(C(=O)Nc3ccccn3)c3n2CCCCC3)cc1`, at Adenosine receptor A2a [1], the pKb was determined as 5.1. In addition, the inhibition is 38.9% in [2], 19% in assay [4] and 68.9% on Adenosine receptor A2a [6]. Also, the Ki is 2510 nM at Adenosine receptor A2a [3] and 3160 nM on Adenosine receptor A3. In addition, the Activity in [5] is 18%; in assay [7], 39%; in assay [8] it was 12%.
